Assay results from paper PMC3116947 (Journal of Molecular Recognition, 2010).
Ends that are not written are not given here.

Columns and labels:
[1] = biological target: D187A mutant of cSH3 domain (cSH3_D187A) of Grb2 (Homo sapiens, UniProt P62993, D187A); assay: ITC binding of G1 and G2 peptides to cSH3_D187A; conditions: SD
Summary of the method: (§1)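 Human Grb2 cSH3 domain (wildtype or point mutant) expressed in E. coli Rosetta2(DE3), purified by Ni-NTA and size-exclusion chromatography. 12-mer human Gab1 peptides, concentration measured gravimetrically. ITC at 25 °C in 50 mM Tris pH 8.0, 200 mM NaCl, 1 mM EDTA, 5 mM β-mercaptoethanol: 25 injections of 2–8 mM peptide into 50–200 µM cSH3. Kd from one-site non-linear least-squares fit; 3–4 independent runs, SD.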

[2] = biological target: E174A mutant of cSH3 domain (cSH3_E174A) of Grb2 (Homo sapiens, UniProt P62993, E174A); assay: ITC binding of G1 and G2 peptides to cSH3_E174A
Summary of the method: as §1

[3] = biological target: E171A mutant of cSH3 domain (cSH3_E171A) of Grb2 (Homo sapiens, UniProt P62993, E171A); assay: ITC binding of G1 and G2 peptides to cSH3_E171A; conditions: SD
Summary of the method: as §1

[4] = biological target: D190A mutant of cSH3 domain (cSH3_D190A) of Grb2 (Homo sapiens, UniProt P62993, D190A); assay: ITC binding of G1 and G2 peptides to cSH3_D190A; conditions: SD
Summary of the method: as §1

[5] = biological target: cSH3 domain of Grb2 (Homo sapiens, UniProt P62993); assay: ITC binding of Gab1-derived peptides to wildtype cSH3 domain of Grb2; conditions: binding affinity (Kd), 50 mM Tris, pH 8.0, 25 °C (Figure 3a)
Sequence of cSH3 domain of Grb2 (P62993 156-215 limits assumed): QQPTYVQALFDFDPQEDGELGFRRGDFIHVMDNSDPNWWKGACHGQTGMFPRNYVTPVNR

Sequence of D187A mutant of cSH3 domain (cSH3_D187A) of Grb2 (P62993 156-215 D187A limits assumed): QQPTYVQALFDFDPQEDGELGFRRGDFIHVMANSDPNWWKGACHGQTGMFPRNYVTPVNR
Sequence of E174A mutant of cSH3 domain (cSH3_E174A) of Grb2 (P62993 156-215 E174A limits assumed): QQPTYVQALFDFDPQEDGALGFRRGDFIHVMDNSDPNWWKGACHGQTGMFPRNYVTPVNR
Sequence of D190A mutant of cSH3 domain (cSH3_D190A) of Grb2 (P62993 156-215 D190A limits assumed): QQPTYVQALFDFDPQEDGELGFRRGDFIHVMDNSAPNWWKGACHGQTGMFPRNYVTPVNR
Sequence of E171A mutant of cSH3 domain (cSH3_E171A) of Grb2 (P62993 156-215 E171A limits assumed): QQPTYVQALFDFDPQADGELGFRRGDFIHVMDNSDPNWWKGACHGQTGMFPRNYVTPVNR

Row | Sequence | Kd [1] [µM] | Kd [2] [µM] | Kd [3] [µM] | Kd [4] [µM] | Kd ([5]; in the absence of NaCl) [µM] | Kd ([5]; in the presence of 500 mM NaCl) [µM]
1 | PPPVDRNLKPDR [Peptide G2] | 182 ± 3 | > 1000 | 158 ± 1 | 77 ± 6 | – | –
2 | DIPPPRPPKPHP [Peptide G1] | 171 ± 8 | > 1000 | 444 ± 55 | 177 ± 17 | ~50 | ~200
